Legend:
Format in all cases: functional
MDA-MB-435 [1] = assay: Cytotoxicity against human MDA-MB-435 cells assessed as cell growth at 0.001 uM after 48 hrs by sulforhodamine B assay; details: MDA-MB-435, 48 h, read-out: Activity
SW-620 [2] = assay: Growth inhibition of human SW620 cells after 48 hrs by sulforhodamine B assay; details: SW-620, 48 h; for CC50: read-out: LC50 (the source's name)
Method in brief: (§1)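 NCI 60-cell screen, five-dose mode. Cells grown in RPMI 1640 with 5% FBS and 2 mM L-glutamine and plated at 5000-40,000 cells/well according to doubling time. After 24 h preincubation, a Tz plate was TCA-fixed. Five concentrations (10-fold or 1/2 log dilutions) were applied for 48 h at 37 °C. SRB staining read at 515 nm. IC50 taken from [(Ti-Tz)/(C-Tz)]×100 = 50.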

M14 = assay: Cytotoxicity against human M14 cells assessed as cell growth at 1 uM after 48 hrs by sulforhodamine B assay; details: M14, 48 h, read-out: Activity
HL-60(TB) [3] = assay: Cytotoxicity against human HL-60(TB) cells assessed as cell growth at 0.01 uM after 48 hrs by sulforhodamine B assay; details: HL-60, 48 h, read-out: Activity
Method in brief: (§2)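 NCI 60-cell panel. Cells are grown in RPMI 1640 with 5% FBS and 2 mM L-glutamine, seeded at 5000–40,000 cells/well according to doubling time, and preincubated 24 h. Time-zero plates are TCA-fixed. Compound from DMSO stock is given at five 10-fold or 1/2-log concentrations for 48 h at 37 °C, 5% CO2. Suspension cells are fixed with 80% TCA (final 16%) and SRB-stained, with absorbance at 515 nm. Percent growth is derived from Tz, control and test readings.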

HOP-92 = assay: Cytotoxicity against human HOP92 cells assessed as cell growth at 0.01 uM after 48 hrs by sulforhodamine B assay; details: HOP-92, 48 h, read-out: Activity
A549 = assay: Cytotoxicity against human A549 cells assessed as cell growth at 0.01 uM after 48 hrs by sulforhodamine B assay; details: A549, 48 h, read-out: Activity
Method in brief: (§3)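 NCI-60 five-dose screen. Cells were grown in RPMI 1640 with 5% FBS and 2 mM L-glutamine, plated at 5000–40,000 cells/well and preincubated for 24 h. Time-zero plates were TCA-fixed. DMSO-solubilized drug was added at five concentrations (10-fold or ½-log serial dilutions) for 48 h at 37 °C, 5% CO2. Cells were TCA-fixed, stained with 0.4% SRB and read at 515 nm. Percent growth used time-zero, control and test absorbances.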

UO-31 = assay: Cytotoxicity against human UO31 cells assessed as cell growth at 1 uM after 48 hrs by sulforhodamine B assay; details: UO-31, 48 h, read-out: Activity
SK-MEL-2 = assay: Cytotoxicity against human SK-MEL-2 cells assessed as cell growth at 0.001 uM after 48 hrs by sulforhodamine B assay; details: SK-MEL-2, 48 h, read-out: Activity
COLO 205 [4] = assay: Cytotoxicity against human COLO205 cells assessed as cell growth at 100 nM after 48 hrs by sulforhodamine B assay; details: COLO 205, 48 h, read-out: Activity
K562 [5] = assay: Cytotoxicity against human K562 cells assessed as cell growth at 100 nM after 48 hrs by sulforhodamine B assay; details: K562, 48 h, read-out: Activity
COLO 205 [6] = assay: Cytotoxicity against human COLO205 cells assessed as cell growth at 0.01 uM after 48 hrs by sulforhodamine B assay; details: COLO 205, 48 h, read-out: Activity; method in brief: as §3
SK-MEL-5 = assay: Cytotoxicity against human SK-MEL-5 cells assessed as cell growth at 0.001 uM after 48 hrs by sulforhodamine B assay; details: SK-MEL-5, 48 h, read-out: Activity
HCT-116 = assay: Growth inhibition of human HCT116 cells after 48 hrs by sulforhodamine B assay; details: HCT-116, 48 h; for CC50: read-out: LC50 (the source's name); method in brief: as §1
KM12 = assay: Cytotoxicity against human KM12 cells assessed as cell growth at 100 nM after 48 hrs by sulforhodamine B assay; details: KM12, 48 h, read-out: Activity
NCI-H522 [7] = assay: Cytotoxicity against human NCI-H522 cells assessed as cell growth at 100 nM after 48 hrs by sulforhodamine B assay; details: NCI-H522, 48 h, read-out: Activity
NCI-H522 [8] = assay: Cytotoxicity against human NCI-H522 cells assessed as cell growth at 0.01 uM after 48 hrs by sulforhodamine B assay; details: NCI-H522, 48 h, read-out: Activity
SW-620 [9] = assay: Cytotoxicity against human SW620 cells assessed as cell growth at 0.01 uM after 48 hrs by sulforhodamine B assay; details: SW-620, 48 h, read-out: Activity
CCRF-CEM = assay: Cytotoxicity against human CCRF-CEM cells assessed as cell growth at 0.001 uM after 48 hrs by sulforhodamine B assay; details: read-out: Activity; method in brief: as §3
NCI/ADR-RES = assay: Growth inhibition of human NCI/ADR-RES cells after 48 hrs by sulforhodamine B assay; details: for CC50: read-out: LC50 (the source's name); method in brief: as §1
HL-60(TB) [10] = assay: Cytotoxicity against human HL-60(TB) cells assessed as cell growth at 10 uM after 48 hrs by sulforhodamine B assay; details: HL-60, 48 h, read-out: Activity; method in brief: as §2
MDA-MB-435 [11] = assay: Cytotoxicity against human MDA-MB-435 cells assessed as cell growth at 1 uM after 48 hrs by sulforhodamine B assay; details: MDA-MB-435, 48 h, read-out: Activity
SW-620 [12] = assay: Cytotoxicity against human SW620 cells assessed as cell growth at 100 nM after 48 hrs by sulforhodamine B assay; details: SW-620, 48 h, read-out: Activity
K562 [13] = assay: Cytotoxicity against human K562 cells assessed as cell growth at 0.01 uM after 48 hrs by sulforhodamine B assay; details: K562, 48 h, read-out: Activity
NCI-H460 = assay: Cytotoxicity against human NCI-H460 cells assessed as cell growth at 100 nM after 48 hrs by sulforhodamine B assay; details: NCI-H460, 48 h, read-out: Activity
MDA-MB-231 = assay: Cytotoxicity against human MDA-MB-231 cells assessed as cell growth at 10 uM; details: read-out: Activity
Method in brief: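 NCI-60 screen: cells grown in RPMI 1640 with 5% FBS and 2 mM L-glutamine, plated at 5000–40,000 cells/well according to doubling time, and preincubated 24 h at 37 °C, 5% CO2. The single 10 µM dose (DMSO stock) was added, then incubated 48 h. Cells were TCA-fixed and stained with 0.4% SRB, read at 515 nm, and growth % calculated against time-zero and control plates.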

[14] = Growth inhibition of human […] cells after 48 hrs by sulforhodamine B assay; details: for CC50: read-out: LC50 (the source's name); method in brief: as §1
SK-OV-3 = assay: Cytotoxicity against human SKOV3 cells assessed as cell growth at 100 nM after 48 hrs by sulforhodamine B assay; details: SK-OV-3, 48 h, read-out: Activity
[15] = Cytotoxicity against human RPMI8266 cells assessed as cell growth at 100 nM after 48 hrs by sulforhodamine B assay; details: read-out: Activity

Structure (SMILES)	growth at 0.001 µM (MDA-MB-435 [1])	GI50 (SW-620 [2])	TGI (SW-620 [2])	CC50 (SW-620 [2])	growth at 1 µM (M14)	growth at 0.01 µM (HL-60(TB) [3])	growth at 0.01 µM (HOP-92)	growth at 0.01 µM (A549)	growth at 1 µM (UO-31)	growth at 0.001 µM (SK-MEL-2)	growth at 0.1 µM (COLO 205 [4])	growth at 0.1 µM (K562 [5])	growth at 0.01 µM (COLO 205 [6])	growth at 0.001 µM (SK-MEL-5)	GI50 (HCT-116)	TGI (HCT-116)	CC50 (HCT-116)	growth at 0.1 µM (KM12)	growth at 0.1 µM (NCI-H522 [7])	growth at 0.01 µM (NCI-H522 [8])	other results
COc1cc(C)cc(-c2c(-c3ccnc(-c4ccc(N(C)C)cc4)c3)cnn2CC#N)c1	88%	0.0394 µM	> 100 µM	> 100 µM	-9%	52%	-9%	59%	12%	97%	7%	7%	72%	95%	0.0501 µM	1.03 µM	> 100 µM	-36%	-47%	-7%	growth at 0.01 µM (SW-620 [9]): 69%; growth at 0.001 µM (CCRF-CEM): 95%; GI50 (NCI/ADR-RES): 0.0479 µM; TGI (NCI/ADR-RES): > 100 µM; CC50 (NCI/ADR-RES): > 100 µM; growth at 10 µM (HL-60(TB) [10]): -20%; growth at 1 µM (MDA-MB-435 [11]): -29%; growth at 0.1 µM (SW-620 [12]): 12%; growth at 0.01 µM (K562 [13]): 34%; growth at 0.1 µM (NCI-H460): -43%; growth at 10 µM (MDA-MB-231): 18.7%; GI50 [14]: 0.266 µM; TGI [14]: 1.96 µM; CC50 [14]: > 100 µM; growth at 0.1 µM (SK-OV-3): 37%; growth at 0.1 µM [15]: 13%
COc1cc(C)cc(-c2nn(CC#N)cc2-c2ccc(-c3cccc(C(C)=O)c3)nc2)c1	101%	1.3 µM	19.3 µM	> 100 µM	-53%	91%	80%	87%	21%	89%	88%	27%	100%	95%	2.33 µM	10.6 µM	87.4 µM	75%	68%	82%	growth at 0.01 µM (SW-620 [9]): 91%; growth at 0.001 µM (CCRF-CEM): 96%; GI50 (NCI/ADR-RES): 1.31 µM; TGI (NCI/ADR-RES): 6.06 µM; CC50 (NCI/ADR-RES): > 100 µM; growth at 10 µM (HL-60(TB) [10]): -8%; growth at 1 µM (MDA-MB-435 [11]): -44%; growth at 0.1 µM (SW-620 [12]): 56%; growth at 0.01 µM (K562 [13]): 80%; growth at 0.1 µM (NCI-H460): 84%; growth at 10 µM (MDA-MB-231): 34.8%; GI50 [14]: 3.3 µM; TGI [14]: 18.6 µM; CC50 [14]: > 100 µM; growth at 0.1 µM (SK-OV-3): 104%; growth at 0.1 µM [15]: 96%

From ChEMBL document CHEMBL1165950, “Design and synthesis of new potent anticancer pyrazoles with high FLT3 kinase inhibitory selectivity” (Bioorg Med Chem, 2010)
